What was measured:
[1] = biological target: Phosphorylase b kinase gamma catalytic chain, skeletal muscle/heart isoform (Homo sapiens) (UniProt Q16816); test: Inhibition of human recombinant PHKg1 at 40 nM related to control ULK1
[2] = biological target: MAP/microtubule affinity-regulating kinase 3 (Homo sapiens) (UniProt P27448); test: Inhibition of human recombinant MARK3 at 40 nM in presence of ATP by radiometric assay relative to control
[3] = species on record: Homo sapiens; test: Inhibition of human recombinant ABL at 40 nM in presence of ATP by radiometric assay relative to control
Summary of the method: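 Radiometric activity assays in a panel of 327 human recombinant kinases, each run in duplicate at one inhibitor concentration. Activity remaining is expressed as percent of vehicle control, and percent inhibition is calculated as 100% minus percent activity remaining.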

[4] = biological target: Fibroblast growth factor receptor 3 (Homo sapiens) (UniProt P22607); test: Inhibition of human recombinant FGFR3 at 40 nM related to control ULK1
[5] = biological target: T1, Serine/threonine-protein kinase STK11 (Homo sapiens) (UniProt Q15831); test: Inhibition of human recombinant LKB1 at 40 nM in presence of ATP by radiometric assay relative to control
T1 sequence (whole entry): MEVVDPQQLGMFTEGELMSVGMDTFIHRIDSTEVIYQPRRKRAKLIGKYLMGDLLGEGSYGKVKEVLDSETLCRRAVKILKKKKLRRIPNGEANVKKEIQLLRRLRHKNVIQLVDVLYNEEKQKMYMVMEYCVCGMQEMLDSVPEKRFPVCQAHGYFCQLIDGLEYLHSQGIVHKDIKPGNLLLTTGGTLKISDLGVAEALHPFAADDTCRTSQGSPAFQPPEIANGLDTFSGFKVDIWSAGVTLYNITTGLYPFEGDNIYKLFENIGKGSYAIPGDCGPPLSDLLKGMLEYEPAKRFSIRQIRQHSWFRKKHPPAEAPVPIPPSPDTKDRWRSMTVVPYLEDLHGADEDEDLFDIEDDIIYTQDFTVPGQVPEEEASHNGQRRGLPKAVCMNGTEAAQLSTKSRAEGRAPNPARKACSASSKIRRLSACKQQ

[6] = biological target: Maternal embryonic leucine zipper kinase (Homo sapiens) (UniProt Q14680); test: Inhibition of human recombinant MELK at 40 nM in presence of ATP by radiometric assay relative to control
[7] = biological target: G protein-coupled receptor kinase 5 (Homo sapiens) (UniProt P34947); test: Inhibition of human recombinant GPRK5 at 500 nM related to control ULK1
Chain of G protein-coupled receptor kinase 5 (Homo sapiens) (P34947 whole entry, looked up): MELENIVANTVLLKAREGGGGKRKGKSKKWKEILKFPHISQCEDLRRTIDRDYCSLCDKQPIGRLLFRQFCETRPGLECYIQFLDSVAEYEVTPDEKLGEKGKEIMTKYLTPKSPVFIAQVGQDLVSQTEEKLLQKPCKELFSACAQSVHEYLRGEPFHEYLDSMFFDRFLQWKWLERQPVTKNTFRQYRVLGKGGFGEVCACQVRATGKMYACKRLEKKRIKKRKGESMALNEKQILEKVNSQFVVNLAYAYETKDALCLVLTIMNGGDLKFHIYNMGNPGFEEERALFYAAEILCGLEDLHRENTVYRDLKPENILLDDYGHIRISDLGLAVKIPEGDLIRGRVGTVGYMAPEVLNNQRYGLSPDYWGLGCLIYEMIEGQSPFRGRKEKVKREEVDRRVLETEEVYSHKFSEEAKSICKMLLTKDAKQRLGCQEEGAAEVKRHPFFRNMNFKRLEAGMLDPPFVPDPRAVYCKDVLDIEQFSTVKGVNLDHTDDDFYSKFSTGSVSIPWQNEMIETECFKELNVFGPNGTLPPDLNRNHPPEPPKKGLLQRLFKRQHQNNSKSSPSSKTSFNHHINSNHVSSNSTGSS

[8] = biological target: T2, Protein kinase C epsilon type (Homo sapiens) (UniProt Q02156); test: Inhibition of human recombinant PKCe at 500 nM in presence of ATP by radiometric assay relative to control
T2 sequence (whole entry): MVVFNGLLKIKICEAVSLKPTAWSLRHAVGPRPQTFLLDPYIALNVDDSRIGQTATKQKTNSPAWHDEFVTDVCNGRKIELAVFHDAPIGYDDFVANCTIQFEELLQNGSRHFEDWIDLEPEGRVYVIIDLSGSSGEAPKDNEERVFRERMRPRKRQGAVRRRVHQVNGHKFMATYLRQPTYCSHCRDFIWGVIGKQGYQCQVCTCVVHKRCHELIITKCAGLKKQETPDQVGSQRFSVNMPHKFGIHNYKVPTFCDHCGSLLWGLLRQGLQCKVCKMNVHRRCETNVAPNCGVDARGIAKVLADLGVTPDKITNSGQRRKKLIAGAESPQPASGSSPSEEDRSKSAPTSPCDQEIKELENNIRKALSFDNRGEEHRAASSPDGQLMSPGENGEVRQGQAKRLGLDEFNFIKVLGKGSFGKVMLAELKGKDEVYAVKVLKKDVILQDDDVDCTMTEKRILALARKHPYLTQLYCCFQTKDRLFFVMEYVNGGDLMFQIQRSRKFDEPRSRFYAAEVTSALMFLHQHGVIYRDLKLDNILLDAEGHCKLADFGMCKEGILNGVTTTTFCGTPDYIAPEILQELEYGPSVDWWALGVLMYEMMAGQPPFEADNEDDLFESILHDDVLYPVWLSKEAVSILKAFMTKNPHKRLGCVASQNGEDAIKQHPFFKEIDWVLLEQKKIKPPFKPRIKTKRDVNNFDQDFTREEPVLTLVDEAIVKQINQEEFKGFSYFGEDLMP

[9] = species on record: Homo sapiens; test: Inhibition of human recombinant KHS1 at 500 nM related to control ULK1
[10] = biological target: Homeodomain-interacting protein kinase 1 (Homo sapiens) (UniProt Q86Z02); test: Inhibition of human recombinant HIPK1 at 500 nM related to control ULK1
Chain of Homeodomain-interacting protein kinase 1 (Homo sapiens) (Q86Z02 whole entry, looked up): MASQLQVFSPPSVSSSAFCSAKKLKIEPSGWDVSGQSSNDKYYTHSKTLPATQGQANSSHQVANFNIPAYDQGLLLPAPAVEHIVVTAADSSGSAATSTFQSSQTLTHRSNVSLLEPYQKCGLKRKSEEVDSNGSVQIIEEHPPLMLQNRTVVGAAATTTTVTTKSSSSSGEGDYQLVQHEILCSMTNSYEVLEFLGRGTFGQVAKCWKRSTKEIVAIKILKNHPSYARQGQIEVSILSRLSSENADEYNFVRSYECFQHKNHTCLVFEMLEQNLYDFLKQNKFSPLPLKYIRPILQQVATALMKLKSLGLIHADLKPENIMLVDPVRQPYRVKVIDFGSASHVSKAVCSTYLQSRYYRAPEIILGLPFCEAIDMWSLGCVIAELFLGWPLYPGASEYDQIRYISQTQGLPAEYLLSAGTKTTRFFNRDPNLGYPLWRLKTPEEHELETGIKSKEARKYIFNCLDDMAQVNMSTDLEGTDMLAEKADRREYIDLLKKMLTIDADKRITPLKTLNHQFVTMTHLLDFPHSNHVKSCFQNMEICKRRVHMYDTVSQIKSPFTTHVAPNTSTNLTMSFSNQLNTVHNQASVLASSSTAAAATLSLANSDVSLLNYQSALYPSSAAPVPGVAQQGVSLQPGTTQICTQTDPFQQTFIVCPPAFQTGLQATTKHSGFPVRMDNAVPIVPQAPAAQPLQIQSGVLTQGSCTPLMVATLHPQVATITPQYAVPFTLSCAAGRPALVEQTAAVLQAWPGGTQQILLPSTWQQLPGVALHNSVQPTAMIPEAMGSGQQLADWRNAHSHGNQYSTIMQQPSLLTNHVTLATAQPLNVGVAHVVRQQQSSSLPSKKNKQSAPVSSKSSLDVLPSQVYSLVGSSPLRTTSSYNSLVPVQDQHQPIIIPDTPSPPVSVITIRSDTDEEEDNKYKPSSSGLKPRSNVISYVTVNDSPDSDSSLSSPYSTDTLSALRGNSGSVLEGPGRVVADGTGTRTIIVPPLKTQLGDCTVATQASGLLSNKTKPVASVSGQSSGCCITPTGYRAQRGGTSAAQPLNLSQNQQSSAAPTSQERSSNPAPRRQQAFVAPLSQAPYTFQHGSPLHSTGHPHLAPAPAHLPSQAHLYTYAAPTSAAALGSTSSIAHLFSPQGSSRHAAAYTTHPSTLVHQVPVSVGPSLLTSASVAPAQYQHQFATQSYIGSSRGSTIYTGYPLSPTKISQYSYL

[11] = biological target: Insulin receptor (Homo sapiens) (UniProt P06213); test: Inhibition of human recombinant INSR at 500 nM in presence of ATP by radiometric assay relative to control
Chain of Insulin receptor (Homo sapiens) (P06213 28-758 limits assumed): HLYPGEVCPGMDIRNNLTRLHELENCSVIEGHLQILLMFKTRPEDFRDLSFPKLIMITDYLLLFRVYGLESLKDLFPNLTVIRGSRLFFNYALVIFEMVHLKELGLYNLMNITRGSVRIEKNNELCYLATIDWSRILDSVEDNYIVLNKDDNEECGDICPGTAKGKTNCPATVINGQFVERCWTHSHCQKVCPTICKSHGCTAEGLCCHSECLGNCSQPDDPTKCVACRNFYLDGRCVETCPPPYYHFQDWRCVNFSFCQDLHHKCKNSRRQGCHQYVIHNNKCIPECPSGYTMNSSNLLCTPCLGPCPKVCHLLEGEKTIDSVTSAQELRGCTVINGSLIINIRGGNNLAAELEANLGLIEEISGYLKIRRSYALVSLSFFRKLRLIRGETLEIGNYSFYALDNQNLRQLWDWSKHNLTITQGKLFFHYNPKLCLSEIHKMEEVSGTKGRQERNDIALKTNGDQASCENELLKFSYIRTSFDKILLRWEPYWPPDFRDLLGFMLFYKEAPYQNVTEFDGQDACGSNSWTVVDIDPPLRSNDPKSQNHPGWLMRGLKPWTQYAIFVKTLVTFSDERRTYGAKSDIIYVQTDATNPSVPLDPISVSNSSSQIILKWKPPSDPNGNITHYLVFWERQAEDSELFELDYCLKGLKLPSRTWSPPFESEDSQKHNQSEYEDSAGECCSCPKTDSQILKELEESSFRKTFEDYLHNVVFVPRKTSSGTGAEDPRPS
Chain of Insulin receptor (Homo sapiens) (P06213 763-1382 limits assumed): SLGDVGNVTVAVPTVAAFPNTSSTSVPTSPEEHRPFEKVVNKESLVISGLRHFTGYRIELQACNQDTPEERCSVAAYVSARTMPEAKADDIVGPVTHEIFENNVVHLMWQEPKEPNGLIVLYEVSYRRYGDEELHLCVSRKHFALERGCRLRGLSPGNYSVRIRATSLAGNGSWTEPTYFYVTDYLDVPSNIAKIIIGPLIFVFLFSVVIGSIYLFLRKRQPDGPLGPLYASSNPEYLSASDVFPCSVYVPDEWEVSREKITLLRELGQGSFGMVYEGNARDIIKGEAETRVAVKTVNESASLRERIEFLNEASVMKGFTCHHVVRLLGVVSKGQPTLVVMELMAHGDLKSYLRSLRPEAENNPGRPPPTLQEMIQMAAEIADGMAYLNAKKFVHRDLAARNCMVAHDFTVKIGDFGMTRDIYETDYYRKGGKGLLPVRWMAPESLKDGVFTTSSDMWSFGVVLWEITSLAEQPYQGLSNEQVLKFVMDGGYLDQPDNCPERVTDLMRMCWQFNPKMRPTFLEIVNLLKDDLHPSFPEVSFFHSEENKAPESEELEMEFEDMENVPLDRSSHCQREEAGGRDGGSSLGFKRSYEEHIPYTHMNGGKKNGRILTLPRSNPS

[12] = biological target: Tyrosine-protein kinase JAK2 (Homo sapiens) (UniProt O60674); test: Inhibition of human recombinant JAK2 at 500 nM in presence of ATP by radiometric assay relative to control
Chain of Tyrosine-protein kinase JAK2 (Homo sapiens) (O60674 whole entry): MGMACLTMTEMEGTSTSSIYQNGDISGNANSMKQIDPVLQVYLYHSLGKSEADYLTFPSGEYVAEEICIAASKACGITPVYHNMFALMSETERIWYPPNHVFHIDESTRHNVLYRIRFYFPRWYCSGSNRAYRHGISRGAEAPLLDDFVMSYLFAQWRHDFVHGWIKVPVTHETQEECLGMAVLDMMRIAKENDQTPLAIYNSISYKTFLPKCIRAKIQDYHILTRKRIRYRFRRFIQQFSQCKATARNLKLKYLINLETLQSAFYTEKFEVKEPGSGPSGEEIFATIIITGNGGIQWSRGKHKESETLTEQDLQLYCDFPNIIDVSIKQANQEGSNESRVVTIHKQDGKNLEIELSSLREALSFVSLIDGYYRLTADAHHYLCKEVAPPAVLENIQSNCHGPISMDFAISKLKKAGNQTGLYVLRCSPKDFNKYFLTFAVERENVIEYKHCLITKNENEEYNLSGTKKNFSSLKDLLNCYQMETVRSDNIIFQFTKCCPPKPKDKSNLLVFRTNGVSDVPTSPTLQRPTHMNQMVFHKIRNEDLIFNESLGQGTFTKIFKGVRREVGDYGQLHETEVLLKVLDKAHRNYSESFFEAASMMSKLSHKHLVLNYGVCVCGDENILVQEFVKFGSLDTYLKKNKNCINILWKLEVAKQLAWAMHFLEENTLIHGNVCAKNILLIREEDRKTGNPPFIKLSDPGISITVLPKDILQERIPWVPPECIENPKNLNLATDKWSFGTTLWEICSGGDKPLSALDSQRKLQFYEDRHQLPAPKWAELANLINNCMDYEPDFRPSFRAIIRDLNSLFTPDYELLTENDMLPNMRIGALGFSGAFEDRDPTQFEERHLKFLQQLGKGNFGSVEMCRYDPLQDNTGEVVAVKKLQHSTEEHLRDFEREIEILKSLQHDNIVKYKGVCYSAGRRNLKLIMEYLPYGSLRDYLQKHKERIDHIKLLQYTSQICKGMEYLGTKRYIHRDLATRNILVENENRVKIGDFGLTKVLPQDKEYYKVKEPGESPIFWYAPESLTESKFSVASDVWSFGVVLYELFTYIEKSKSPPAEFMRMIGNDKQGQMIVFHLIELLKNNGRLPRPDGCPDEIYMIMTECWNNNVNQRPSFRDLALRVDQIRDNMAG

[13] = biological target: Cyclin-dependent kinase-like 1 (Homo sapiens) (UniProt Q00532); test: Inhibition of human recombinant CDKL1 at 500 nM in presence of ATP by radiometric assay relative to control
[14] = biological target: T3, Serine/threonine-protein kinase ULK3 (Homo sapiens) (UniProt Q6PHR2); test: Inhibition of human recombinant ULK3 at 15 nM related to control ULK1
T3 sequence (whole entry): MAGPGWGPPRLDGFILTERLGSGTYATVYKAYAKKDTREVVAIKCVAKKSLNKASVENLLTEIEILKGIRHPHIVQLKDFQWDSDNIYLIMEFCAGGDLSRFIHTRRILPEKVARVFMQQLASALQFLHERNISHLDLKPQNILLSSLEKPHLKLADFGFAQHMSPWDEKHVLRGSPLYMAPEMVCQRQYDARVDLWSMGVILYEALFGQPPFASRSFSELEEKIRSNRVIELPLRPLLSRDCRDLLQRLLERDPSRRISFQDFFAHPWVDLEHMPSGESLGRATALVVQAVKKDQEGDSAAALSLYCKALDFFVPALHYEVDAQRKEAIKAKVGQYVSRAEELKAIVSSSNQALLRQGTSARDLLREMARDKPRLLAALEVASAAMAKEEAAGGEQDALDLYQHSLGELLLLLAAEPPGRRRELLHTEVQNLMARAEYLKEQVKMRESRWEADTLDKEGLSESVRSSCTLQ

[15] = biological target: Rho-associated protein kinase 1 (Homo sapiens) (UniProt Q13464); test: Inhibition of human recombinant ROCK1 at 15 nM in presence of ATP by radiometric assay relative to control
[16] = biological target: Cell division cycle 7-related protein kinase (Homo sapiens) (UniProt O00311); test: Inhibition of human recombinant CDC7 at 15 nM in presence of ATP by radiometric assay relative to control

Chain of MAP/microtubule affinity-regulating kinase 3 (Homo sapiens) (P27448 whole entry, looked up): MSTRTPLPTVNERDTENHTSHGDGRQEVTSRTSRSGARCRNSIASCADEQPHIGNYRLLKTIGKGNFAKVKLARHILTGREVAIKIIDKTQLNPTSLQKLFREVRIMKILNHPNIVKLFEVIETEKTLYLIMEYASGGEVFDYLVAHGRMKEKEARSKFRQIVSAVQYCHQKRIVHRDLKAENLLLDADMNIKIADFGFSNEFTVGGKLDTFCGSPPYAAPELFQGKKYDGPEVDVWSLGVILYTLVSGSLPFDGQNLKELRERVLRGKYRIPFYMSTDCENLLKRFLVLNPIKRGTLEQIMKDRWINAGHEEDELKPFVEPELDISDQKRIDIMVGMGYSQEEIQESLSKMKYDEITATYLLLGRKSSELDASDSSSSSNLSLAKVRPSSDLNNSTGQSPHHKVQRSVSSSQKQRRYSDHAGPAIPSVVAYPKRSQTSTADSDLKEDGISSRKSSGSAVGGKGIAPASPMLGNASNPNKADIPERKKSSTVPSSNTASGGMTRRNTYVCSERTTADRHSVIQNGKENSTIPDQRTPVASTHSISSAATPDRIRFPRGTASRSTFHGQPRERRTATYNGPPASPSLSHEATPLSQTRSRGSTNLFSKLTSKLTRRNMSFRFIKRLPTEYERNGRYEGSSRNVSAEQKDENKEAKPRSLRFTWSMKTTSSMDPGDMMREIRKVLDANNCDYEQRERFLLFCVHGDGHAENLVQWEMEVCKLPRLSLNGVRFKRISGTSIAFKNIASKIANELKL

Question: For `O=C(N[C@@H](C1CC1)C(F)(F)F)c1cc(-c2cnn3cc(-c4ccc(F)cc4)cnc23)cs1`, which fold change (FC) [1] is on record?
Answer: The fold change (FC) was 0.16.

Question: And the inhibition [2]?
Answer: Its inhibition is 15%.

Question: What about the inhibition [3] of the same compound?
Answer: The inhibition was 12%.

Question: And the fold change (FC) [4]?
Answer: The fold change (FC) was 0.

Question: And the inhibition [5]?
Answer: Its inhibition is 13%.

Question: And the inhibition [6]?
Answer: Its inhibition is 20%.

Question: How did the fold change (FC) [7] turn out when `CNC(=O)c1ccccc1Oc1nc(Nc2cc(OC)c(OC)c(OC)c2)ncc1Br` was run?
Answer: Its fold change (FC) is 0.01.

Question: And the inhibition [8]?
Answer: The inhibition was 0%.

Question: And the fold change (FC) [9]?
Answer: The fold change (FC) was 0.15.

Question: And the fold change (FC) [10]?
Answer: Its fold change (FC) is 0.04.

Question: What about the inhibition [11] of the same compound?
Answer: Its inhibition is 0%.

Question: And the inhibition [12]?
Answer: The inhibition was 78%.

Question: And the inhibition [13]?
Answer: The inhibition was 0%.

Question: How did the fold change (FC) [14] turn out when `CC(C)[C@H](NC(=O)c1cc(-c2cnn3cc(-c4ccc(OCCN5CCCCC5)cc4)cnc23)cs1)C(F)(F)F` was run?
Answer: Its fold change (FC) is 0.45.

Question: What about the inhibition [15] of the same compound?
Answer: Its inhibition is 8%.

Question: And the inhibition [16]?
Answer: Its inhibition is 8%.

From ChEMBL document CHEMBL5653631, “A Potent and Selective ULK1 Inhibitor Suppresses Autophagy and Sensitizes Cancer Cells to Nutrient Stress” (iScience, 2018)
